Compounds with a hit are over-represented: about 2% of the library has one in this group of screens.
CXCR6 block: inhibitors of human CXCR6 receptor; CHO-K1 PathHunter CXCR6 beta-arrestin, luminescence; O00574; hit rate 0.36% among 360,000; inhibition, % at 20 µM; in the data active = inhibition above about 34%, passing the limit was not always enough;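 note: antagonist mode with CXCL16 agonist at 10 nM final; 0% = 10 nM CXCL16 with DMSO and 100% = unstimulated wells without agonist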
Target sequence (O00574 whole entry, looked up): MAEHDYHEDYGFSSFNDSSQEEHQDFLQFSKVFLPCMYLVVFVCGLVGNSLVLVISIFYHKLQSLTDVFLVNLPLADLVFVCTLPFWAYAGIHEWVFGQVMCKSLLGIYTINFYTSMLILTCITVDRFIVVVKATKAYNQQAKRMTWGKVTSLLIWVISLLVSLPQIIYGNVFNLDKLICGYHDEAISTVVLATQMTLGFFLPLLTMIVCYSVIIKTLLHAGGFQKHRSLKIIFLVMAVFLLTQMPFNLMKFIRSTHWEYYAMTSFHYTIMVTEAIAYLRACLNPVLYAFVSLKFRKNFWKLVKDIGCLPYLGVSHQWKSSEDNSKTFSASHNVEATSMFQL
APJ ag: activates the human apelin receptor APJ | CHO-K1 APJ PathHunter beta-arrestin, luminescence; 0% DMSO wells, 100% apelin | activation, % at 20 µM | hit rate 0.11% among 330,000 | AID 2520;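 active = activation more than six SD over the plate average, tested at 20 µM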;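 note: 0% = DMSO alone and 100% = apelin-13 at 10 nM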
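Assay system – PathHunter CHO-K1 APJ (AGTRL-1) beta-arrestin reporter cells · Compound – one dose, 20 µM compound, 1% DMSO · Timing – compound 90 min 25 °C, reagent 1 h · Measured by – luminescence from split beta-galactosidase complementation, Galacton Star/Emerald II substrate · Measure – beta-arrestin recruitment to APJ as agonist activity, luminescent signal · Benchmarks – DMSO vs Apelin-13 10 nM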
APJ antag: blocks the human apelin receptor APJ; CHO-K1 APJ beta-arrestin complementation, luminescence; inhibition, % at 20 µM; P35414; hit rate 0.32% among 330,000; AID 2521;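 active = inhibition above about 40% at 20 µM, limit read from the data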;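 note: cells challenged with 10 nM apelin-13 agonist together with compound; plate controls were apelin-13 plus DMSO wells for no effect and DMSO wells lacking apelin-13 for full effect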
GAA850 FXN act: activators of GAA850 frataxin (FXN) promoter; activation, % at 6 µM; HEK293 lucGAA850 FXN promoter luciferase reporter, 24 h; percent of 10 µM SAHA response; hit rate 0.56% among 360,000;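 active = activation above the average of all compounds screened plus 3 SD, cutoff fixed separately per campaign, cut at about 7.5% in these data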;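 note: 0% = DMSO wells and 100% = 10 µM SAHA wells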
EBI2 antag: blocks human EBI2 receptor beta-arrestin signaling | P32249 | EBI2 beta-arrestin recruitment, luminescence, 7a,25-OHC stimulated | inhibition, % at 5 µM | hit rate 0.81% among 360,000 | AID 651636; in the data active = inhibition above about 38%;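 note: enzyme fragment complementation signal reports receptor beta-arrestin coupling in cells; 0% = agonist plus DMSO wells and 100% = wells without agonist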
CCR6 antagonist: blocks CCL20-driven beta-arrestin recruitment at human CCR6 | hit rate 0.49% among 340,000 | CHO-K1 CCR6 PathHunter beta-arrestin, luminescence, CCL20-stimulated | P51684 | inhibition, % at 20 µM;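 active = compounds whose inhibition of the agonist-driven luminescence signal at 20 µM reaches about 50%, limit read from the data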;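 note: cells stimulated with CCL20 at 14 nM final; plate controls were DMSO with CCL20 for no effect and DMSO without agonist for full effect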
EBI2 conf: confirmation of human EBI2 receptor antagonists; AID 651997; inhibition, % at 5 µM; EBI2 beta-arrestin luminescence, 7a,25-OHC antagonism; shares compounds with EBI2 antag; hit rate 29% among 2,400;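 active = inhibition of at least 50%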
EBI2 ag: EBI2 agonism counter-screen. EBI2-expressing cells, agonist mode, luminescence, 60 min; 0% vehicle, 100% 7α,25-dihydroxycholesterol control. activation, % at 5 µM. shares compounds with EBI2 antag. 2,400 tested, under 10 active;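 active = activation of at least 50%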
bGal cs: beta-galactosidase inhibition counter-screen; inhibition, % at 5 µM; shares compounds with EBI2 antag; AID 652176; hit rate 1% among 2,400; purified beta-galactosidase, luminescent Galacton Star, 15 min;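 active = replicate-average signal at least 3 plate SD below neutral wells, shown as high inhibition, flagging enzyme-inhibiting false positives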;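 note: 0% = DMSO wells with enzyme and 100% = wells lacking enzyme; higher means stronger loss of beta-gal luminescence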
* hit, by the source's call; . = no result given; ! = not confirmed by another sample.

SMILES	CXCR6 block	APJ ag	APJ antag	GAA850 FXN act	EBI2 antag	CCR6 antagonist	EBI2 conf	EBI2 ag	bGal cs
O=C(COc1ccc(F)cc1)N1CCCCCCC1	3	0	13	1	-8	2	.	.	.
O=C1c2ccccc2C(c2nnnn2Cc2ccccc2)N1CCc1c[nH]c2ccccc12 (centres undefined)	-12	.	.	.	-7	.	.	.	.
OCC[C@H]1C[C@H](O)[C@@H](O)[C@@]2(OCCCc3ccccc32)O1	-5	9	1	-2	-9	7	.	.	.
CCCCCCSc1ccc(-c2nc3ccc(C)cn3c2NCc2ccccc2)cc1	0	-7	3	2	53*	3	54*!	1	2
CC(C)(C)NC(=O)CN(C(=O)CNS(=O)(=O)c1ccc(Cl)cc1)c1ccc2c(c1)OCCO2	4	3	9	0	4	16	.	.	.
C=CCn1c(C)c(C(C)=O)c(N2CCN(C(c3ccccc3)c3ccccc3)CC2)nc1=S	13	-2	20	-2	54*	23	24	1	3
Cc1ccc(C)c(CC(=O)N2CCCC(c3cc(C(=O)NCc4ccccc4)no3)C2)c1 (centres undefined)	4	.	.	0	13	.	.	.	.
COc1ccccc1/C=N/OCc1ccc(C#N)cc1	-2	-2	7	3	2	18	.	.	.
CCOC(=O)N1CCN(C(=O)c2ccc(S(=O)(=O)Nc3ccc(C)cc3)cc2)CC1	2	-1	3	2	1	6	.	.	.
Cc1cc(C)c(C)c(S(=O)(=O)N2CCN(C(=O)c3ccco3)CC2)c1C	-1	-2	16	0	6	6	.	.	.
COc1ccccc1/C=C1\SC(=S)N(C(C(=O)O)c2ccccc2)C1=O (centres undefined)	17	2	13	2	9	12	.	.	.
COC(=O)C1CCN(C(=O)/C=C/c2ccc(OC)cc2)CC1	-1	-3	-1	0	87*	7	76*	2	-2
Cc1ccc(NS(=O)(=O)c2ccc(NC(=O)CN(c3cc([N+](=O)[O-])ccc3C)S(C)(=O)=O)cc2)c(C)c1	5	2	-11	-2	75*	18	22	-2	-2
O=C(/C=C/c1cccc(Br)c1)N1CCN(c2ccccn2)CC1	6	-1	4	2	77*	11	46	1	-10
CCOC(=O)c1c(SC)n(-c2ccccc2)c(=S)n(-c2ccccc2)c1=O	8	.	.	1	-8	10	.	.	.
Cc1cc(OCC(=O)N2CCN(c3ccccn3)CC2)cc(C)c1Br	5	3	-5	1	62*	-3	65*	1	-2
Nc1nc(CSc2ccc(Cl)cc2)nc(N2CCCCC2)n1	-7	-7	-31	2	44*	0	6	2	3
Cc1cccc(C)c1NC(=O)C1C(c2ccc3c(c2)OCO3)=Nc2ccccc2N1C(=O)c1ccccn1 (centres undefined)	.	.	.	.	6	.	.	.	.
CCCCC[C@@H](C)N1C[C@@H](COCc2ccccc2)Oc2cc(N3CC[C@H](O)C3)ccc2S1(=O)=O	3	.	.	.	53*	.	18	-2	-14
NS(=O)(=O)c1ccc(CNC(=O)C23CC4CC(CC(C4)C2)C3)cc1	-5	-1	4	2	-8	-7	.	.	.
C[C@H](NC(=O)c1ncn2c1C(=O)N(C)CC2)C(=O)OC(C)(C)C	2	.	.	0	-5	.	.	.	.
C=CC[C@@H]1C=C(C)C[C@H](C)C[C@H](OC)[C@H]2O[C@@](O)(C(=O)C(=O)N3CCCC[C@H]3C(=O)O[C@H](/C(C)=C/[C@@H]3CC[C@@H](O)[C@H](OC)C3)[C@H](C)[C@@H](O)CC1=O)[C@H](C)C[C@@H]2OC	.	1	-1	.	.	.	.	.	.
CCCCC(=NCCc1c(C)[nH]c2ccc(OC)cc12)C1=C(O)CC(c2ccccc2)CC1=O (centres undefined)	14	-4	-19	-4	51*	19	2	15	-12
O=C(CSc1nnc(-c2ccc(O)cc2)n1Cc1ccco1)N1CCc2ccccc2C1	0	-1	-4	-1	76*	10	15	0	1
COc1cc(OC)cc(C(=O)NNC(=O)CCc2nc3ccccc3c(=O)[nH]2)c1	-2	-4	-5	0	6	4	.	.	.
SMILES	CXCR6 block	APJ ag	APJ antag	GAA850 FXN act	EBI2 antag	CCR6 antagonist	EBI2 conf	EBI2 ag	bGal cs
Cc1nn(CC(=O)Nc2ccc3c(c2)OCO3)c(C)c1Cl	-6	-5	-2	1	2	15	.	.	.
CC(C)(C)S(=O)N1Cc2cc(C(=O)NCC(F)(F)F)nc(-c3cccc(-c4cccc(F)c4)c3)c2[C@H]1CCO (some centres undefined)	-3	.	.	.	2	.	.	.	.
O=C(c1ccco1)N1CCN(S(=O)(=O)/C=C/c2ccccc2)CC1	-9	-3	6	1	7	-10	.	.	.
O=C1c2cccc3cccc(c23)C(=O)N1CCN1CCN(CC(O)COc2ccc3ccccc3c2)CC1 (centres undefined)	-2	-3	10	0	49*	-1	19	0	4
CC1CCN(S(=O)(=O)c2cn(CC(=O)Nc3cccc(C#N)c3)cn2)CC1	-8	-1	3	-3	-6	16	.	.	.
O=C(COC(=O)CNC(=O)c1cccc([N+](=O)[O-])c1)NCc1ccco1	-7	-6	-12	0	-14	-2	.	.	.
CCOc1ccc(NC(=O)Nc2cc(-c3ccccc3)sc2C(=O)OC)cc1	-4	-1	-48	0	46*	6	21	-1	-17
COc1ccc(Cl)c2sc(N(CCN(C)C)C(=O)CCS(=O)(=O)c3ccc(C)cc3)nc12	8	2	14	1	-1	10	.	.	.
CCOc1ccc(NC(=S)N(CCOC)C2CCN(C(C)C)CC2)cc1	5	-4	-20	0	54*	-16	23	2	6
Cc1cccc(OC(C)C(=O)Nc2ccc3c(c2)OCCO3)c1 (centres undefined)	-1	.	.	-1	-3	1	.	.	.
COc1ccc(NC(=O)c2sc3nc(C)cc(C)c3c2N)cc1	-2	0	-5	5	22	6	.	.	.
COc1ccccc1N1CCN(C(=O)c2cc3ccccc3[nH]2)CC1	-11	3	5	-2	73*	5	55*	2	5
CC(C)Cc1ccc(-c2cc3nc(NCCc4ccc(S(N)(=O)=O)cc4)ccn3n2)cc1	-8	.	.	4	66*	.	50	-1	-13

High-throughput results (PubChem BioAssay)
